Bioassay records (PubChem)
Only some compounds are listed: those with a hit (about 2.2% of all), similar ones and a draw of the others.
M1 antag: antagonists of human M1 muscarinic receptor. CHO-K1 hM1, Fluo-8 calcium fluorescence, ACh EC80 antagonist. inhibition, % at 3 µM. 360,000 tested, 1.3% active;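 active = percent inhibition above its own plate's cutoff, namely the mean of that plate's compound wells plus 3 SD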;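 note: peak over basal fluorescence ratio during 140 s after agonist addition; 0% = ACh EC80 plus DMSO and 100% = DMSO alone without agonist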
CHRM1 PAM: potentiates human M1 receptor response to acetylcholine. P11229. CHO-K1 hM1, Fluo-8 calcium fluorescence, ACh EC20; 0% = ACh EC20, 100% = maximal ACh. activation, % at 3 µM. 360,000 tested, 0.088% active; in the data active = activation above about 19%, passing the limit was not always enough
CHRM5 antagonist: blocks acetylcholine activation of human M5 receptor; CHO-hM5 cells, Fluo-8 calcium fluorescence, ACh EC80; P08912; AID 624040; inhibition, % at 3 µM; 360,000 tested, 0.59% active;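 active = inhibition above a per-plate cutoff, the mean of that plate's test compounds plus 3 SD, cut at about 27% in these data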;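 note: 0% = acetylcholine EC80 with DMSO and 100% = DMSO without agonist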
Target sequence (P08912 whole entry, looked up): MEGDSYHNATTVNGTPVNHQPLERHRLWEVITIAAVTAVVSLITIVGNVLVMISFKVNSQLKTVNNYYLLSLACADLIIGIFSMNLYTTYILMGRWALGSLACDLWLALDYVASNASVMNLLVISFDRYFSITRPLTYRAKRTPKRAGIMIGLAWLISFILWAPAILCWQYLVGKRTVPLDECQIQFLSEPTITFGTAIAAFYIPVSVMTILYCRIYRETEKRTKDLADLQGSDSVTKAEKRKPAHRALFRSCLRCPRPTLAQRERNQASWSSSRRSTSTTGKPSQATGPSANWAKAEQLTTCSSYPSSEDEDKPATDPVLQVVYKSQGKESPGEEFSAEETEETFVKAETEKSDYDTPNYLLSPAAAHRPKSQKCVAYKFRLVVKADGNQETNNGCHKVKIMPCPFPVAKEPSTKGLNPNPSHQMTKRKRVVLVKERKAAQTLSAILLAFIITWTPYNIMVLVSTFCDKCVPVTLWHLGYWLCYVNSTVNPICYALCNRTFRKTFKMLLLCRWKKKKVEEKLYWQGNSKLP
CHRM5 PAM: potentiates acetylcholine response at human M5 receptor; CHO-K1 hM5, Fluo-8 calcium, ACh EC20 PAM; 0% = ACh EC20, 100% = ACh EC100; AID 624038; 360,000 tested, 0.3% active; P08912; activation, % at 3 µM;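 active = activation above the run cutoff, the mean activation of all test compounds plus 3 SD, cut at about 18% in these data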
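Test system: CHO-K1 hM5 cells / Doses: single-point, 3 µM nominal / Times: Post-acetylcholine fluorescence recording 140 s / Technique: Fluo-8 calcium fluorescence / Measure: Max/basal fluorescence ratio as % of EC20–EC100 ACh window / Benchmarks: low control EC20 acetylcholine (0%), high control EC100 acetylcholine (100%) / Replicates: one well per compound, no replicates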
M1 ag: activates human CHRM1 receptor | CHO-K1 hM1, Fluo-8 calcium fluorescence, agonist mode; 0% DMSO, 100% acetylcholine EC100 | activation, % at 3 µM | 360,000 tested, 0.33% active;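 active = activation above the run's mean compound activation plus 3 SD, cut at about 16% in these data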;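 note: peak over basal fluorescence ratio within a 140 s kinetic read after compound addition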
CHRM5 agonist: agonists of human muscarinic M5 receptor (CHRM5); CHO-K1 hM5 cells, Fluo-8 calcium fluorescence; 0% DMSO wells, 100% maximal acetylcholine response; activation, % at 3 µM; 360,000 tested, 0.19% active;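 active = activation above the run's mean over test compounds plus 3 SD, cut at about 23% in these data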;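 note: signal is peak over basal fluorescence ratio across the kinetic read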
* marks the source's active call; other numbers are inactive results.

SMILES | M1 antag | CHRM1 PAM | CHRM5 antagonist | CHRM5 PAM | M1 ag | CHRM5 agonist
O=C(NCCn1cc(SCC(=O)N2CCOCC2)c2ccccc21)c1c(F)cccc1F | -1.1 | -4.0 | 0.3 | -4.1 | -1.7 | 2.7
CCCCC(=O)N1CCCC(C(=O)OCC)C1 (stereo unspecified) | 0.6 | -6.9 | -8.0 | 1.9 | 26.0* | 4.6
CCNc1ccc2noc3c2c1C(=O)c1ccccc1-3 | 35.7* | -19.8 | 38.5* | -15.7 | 75.2* | 37.0*
COc1ccccc1OCC(=O)NNC(=O)C1CCN(c2ncnc3sc(C)c(C)c23)CC1 | 11.7 | -11.7 | 18.0 | -29.0 | -2.5 | 3.1
O=C(NCC(=O)N(CC1CCCO1)C(C(=O)NC1CCCC1)c1ccc(F)cc1)c1ccco1 (stereo unspecified) | -10.7 | 4.3 | -2.9 | -0.6 | -2.0 | -1.3
CCOC(=O)C1CCCN(C(=O)CCCn2nc(C)n3c(cc4sccc43)c2=O)C1 (stereo unspecified) | 10.0 | -16.0 | 3.9 | -4.2 | 34.5* | 5.1
Cc1ccc(NC(=O)/C(C#N)=N/Nc2ccc(C(=O)O)cc2)c(C)c1 | -20.2 | 23.7* | 3.0 | -1.4 | 3.9 | 1.4
NC(=O)Cn1nnc(-c2ccccc2NC(=O)c2cnccn2)n1 | -16.4 | 10.2 | 21.6 | 35.0* | 12.6 | -2.0
CCCCn1c(SCC(=O)OCC)nc2c(sc(=S)n2-c2ccccc2OC)c1=O | -10.8 | 5.6 | 4.9 | -1.9 | 2.6 | -11.4
COc1cccc2c1OC1(C)CC2NC(=O)N1c1cccc(C(=O)Nc2ccc3c(c2)OCCO3)c1 (stereo unspecified) | 27.9* | -13.0 | 6.6 | -47.0 | -1.0 | -2.9
O=C(Nc1ccc(Cl)cc1)[C@@H]1[C@@H]2C(=O)N(c3ccc4ccccc4c3)C(=O)[C@@H]2[C@H]2C=CC=NN21 | -14.4 | 3.4 | 19.9 | 32.1* | -1.3 | -1.1
CCCn1c(Cc2ccccc2)n[nH]c1=S | 17.0 | -6.0 | 4.6 | -5.2 | -5.5 | -7.2
CC(NC(=O)c1ccco1)C(c1cccs1)N1CCN(c2ccc(F)cc2)CC1 (stereo unspecified) | 51.2* | -18.4 | 7.1 | -8.5 | -8.9 | 0.0
C=CCN(CC=C)S(=O)(=O)c1ccc(NC(=S)NC(=O)Cc2ccc(OC)cc2)cc1 | 6.0 | -2.4 | -1.0 | -8.2 | 1.6 | 9.4
CCCCN1C(=N)N([C@@H](C)CN2CCC[C@H]2CN2C(N)=NC[C@H]2CC(C)C)C[C@H]1Cc1ccccc1 | -1.9 | -4.4 | 33.1* | -15.7 | -12.0 | -12.2
CC(C(=O)Nc1ccc(S(=O)(=O)N2CCCC2)cc1)N1CCc2ccccc2C1 (stereo unspecified) | 100.8* | -27.6 | -0.3 | -4.3 | -7.4 | -1.3
Cc1cc(OC(F)F)ccc1NC(=O)Nc1ccc([N+](=O)[O-])cc1 | 18.0 | -12.5 | 27.4* | -15.7 | 2.5 | 4.6
CCn1c(SCC(=O)N(C)C)nc2cc(S(=O)(=O)N3CCOCC3)ccc21 | 12.8 | 1.7 | -4.6 | 2.1 | 0.0 | 3.7
Cc1ccc(CNC(=O)CN(C)S(=O)(=O)c2ccc(F)cc2)cc1 | -19.2 | 18.4 | -22.2 | 19.5* | 2.4 | 1.2
OC(CCN1CCOCC1)(c1ccc(Cl)cc1)C1CCCCC1 (stereo unspecified) | 82.1* | -26.1 | 29.2* | -34.4 | -7.5 | -11.2
O=C(Nc1nnc(SCc2c(Cl)cccc2Cl)s1)C1CC(=O)N(c2ccc3c(c2)OCCO3)C1 (stereo unspecified) | 33.2* | 1.7 | 4.6 | -3.4 | -5.2 | -10.2
O=C(NN=Cc1ccc(F)cc1)c1cccc(S(=O)(=O)N2CCCC2)c1 | 35.6* | -16.0 | 3.2 | -3.2 | -5.1 | 0.6
Cc1ccc(SCC(=O)Nc2ccc(N3CCN(C)CC3)c(F)c2)c(C)c1 | 30.4* | -38.1 | -1.9 | -14.0 | -16.0 | -9.8
O=C(COc1ccc(Cl)cc1)Nc1ccc(C(=O)NCc2cccnc2)cc1 | 8.3 | 0.8 | 7.2 | -10.2 | 0.8 | 5.9
Fc1ccc(-c2ccc3c(c2)C2CC3CCN2)cc1 (stereo unspecified) | 39.3* | -30.0 | 9.6 | -18.2 | -4.3 | 0.0
SMILES | M1 antag | CHRM1 PAM | CHRM5 antagonist | CHRM5 PAM | M1 ag | CHRM5 agonist
O=C(Nc1ccc([N+](=O)[O-])cc1)Nc1ccc(Cl)cc1F | 15.8 | -8.2 | 40.7* | -17.8 | -1.0 | 1.1
CCOC(=O)c1sc(NC(=O)Nc2ccccc2Cl)cc1C | 17.8 | -12.7 | 20.9 | -21.6 | -1.2 | 2.7
CNC(=O)CSc1nc2ccccc2c(=O)n1CCc1ccccc1 | 8.4 | -2.0 | 1.5 | 1.4 | -1.5 | 0.8
COc1ccc(C)cc1N/C(N)=N/c1nc(C)cc(C)n1 | -7.7 | 6.9 | 3.5 | -6.8 | -10.6 | -3.8
CCOc1ccccc1NC(=O)CSc1nnc(-c2ccncc2)o1 | 4.3 | -2.8 | 14.8 | -5.5 | -2.4 | 0.4
COc1ccc(/C=N\NC(=O)COc2ccccc2)c(C(=O)O)c1OC | 4.3 | -0.7 | 4.8 | 1.1 | -3.3 | -3.3
COC(=O)Cc1[nH]nc2c1C(c1ccc(O)c(OC)c1)C(C#N)=C(N)O2 (stereo unspecified) | -15.2 | 4.8 | 9.7 | -0.7 | -1.3 | 0.9
Cn1nnc2cc(C(=O)NC3CC3)ccc21 | -11.6 | 9.0 | 8.5 | 40.0* | -1.9 | 0.3
C[C@H](CO)N1C[C@H](C)[C@@H](CN(C)CC2CCCCC2)Oc2ccc(NC(=O)Cn3cnnn3)cc2C1=O | -5.5 | 4.5 | 1.6 | -2.5 | -9.1 | -1.9
COc1ccc(NC2=CC(c3cccc(OC)c3)N(c3ccc(OC)cc3)C2=O)cc1 (stereo unspecified) | 46.9* | -8.5 | 50.2* | -8.2 | 9.3 | 6.6
Cc1cccc(NC(=S)N2CCN(Cc3ccccc3)CC2)c1C | 2.7 | -0.9 | 1.5 | 3.9 | 23.4* | -2.2
CC(=O)/C=C1\SC(CC(=O)O)C(=O)N1c1ccccc1 (stereo unspecified) | -7.3 | 3.8 | -8.4 | 11.9 | -4.1 | -0.8
COc1ccc(OC)c(CNC(=O)C2CCC(=O)N(CCCN3CCCC3=O)C2)c1 (stereo unspecified) | -0.3 | 17.4 | 7.0 | -2.5 | 4.7 | -4.5
COc1cc(OC)cc(C(=O)NC(C(=O)NCCc2ccccn2)C(C)C)c1 (stereo unspecified) | -13.8 | 10.4 | -4.7 | 0.5 | -7.3 | 1.9
CCOC(=O)c1c(C)oc2c1c(CN1CCN(C(=O)OCC)CC1)c(O)c1ccccc12 | 0.8 | -7.6 | 8.4 | -7.1 | 16.9* | 8.9
Cc1nnc(NC(=O)c2sc3nc(-c4cccs4)cc(C(F)(F)F)c3c2N)s1 | 39.2* | -22.5 | 15.5 | -6.6 | 51.6* | 11.7
c1ccc(CCC2Cc3ccccc3N2)cc1 (stereo unspecified) | 4.2 | -0.1 | 6.2 | -12.6 | -7.2 | 0.5
CN(C)c1ccc(/C=C2/C[N+](C)(C)C/C(=C/c3ccc(N(C)C)cc3)C2=O)cc1 | -3.5 | -1.6 | 9.8 | -8.7 | -2.8 | 11.4
CN(Cc1ccccc1O)CC1CCCN(CCc2ccc(Cl)cc2)C1 (stereo unspecified) | 80.0* | -29.4 | 6.2 | -28.2 | -9.2 | -22.2
